Results from ChEMBL document CHEMBL1148755, “Structural analogues of smoothened intracellular loops as potent inhibitors of Hedgehog pathway and cancer cell growth” (J Med Chem, 2007).
pIC50: −log10 of the molar value. Square brackets hold non-standard residues; d marks the D form. Peptide text beside a SMILES is read from it. * marks the point of attachment. Bpa = N[C@@H](Cc1ccc(C(=O)c2ccccc2)cc1)C(=O)O; Palmitoyl = CCCCCCCCCCCCCCCC(=O)*; Myristoyl = CCCCCCCCCCCCCC(=O)*; Nle = CCCC[C@H](N)C(=O)O

Test system: SK-MEL-2
Test: Growth inhibition of SK-Mel2 melanoma cells after 48 hrs by MTT assay
Format: functional, cell-based, Homo sapiens
Settings: Homo sapiens, SK-MEL-2, 48 h
How it was run: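 Cells seeded at 200-400 per well in DMEM with 10% FBS and left to attach for 24 h. The next day, inhibitor in medium at 2× was added in an equal volume, and cells were incubated 48 h in a CO2 incubator. Reference plates were read at time of addition for T0 density. MTT staining was read as absorbance at 544 nm and compared with untreated control cells.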

Question: With `CCCCCCCCCCCCCCCC(=O)NCCCC[C@H](NC(=O)[C@H](Cc1ccc(O)cc1)NC(=O)[C@H](CO)NC(=O)[C@@H](NC(=O)[C@H](CCCCN)NC(=O)CNC(=O)[C@H](CO)NC(=O)[C@H](CC(C)C)NC(=O)[C@@H]1CCCN1C(=O)[C@H](CCC(N)=O)NC(=O)[C@H](Cc1ccc(O)cc1)NC(=O)[C@@H](NC(=O)[C@@H](NC(=O)CNC(=O)[C@H](CC(C)C)NC(=O)[C@H](C)NC(=O)[C@H](CCCCN)NC(=O)[C@H](Cc1ccccc1)NC(=O)[C@H](CO)NC(=O)[C@@H](NC(=O)[C@H](Cc1cnc[nH]1)NC(=O)[C@H](Cc1c[nH]c2ccccc12)NC(=O)[C@H](C)NC(=O)[C@H](Cc1ccc(O)cc1)NC(C)=O)[C@@H](C)O)[C@@H](C)O)[C@@H](C)O)[C@@H](C)O)C(=O)O` (Ac-YAWHTSFKALGTTYQPLSGKTSYK(Palmitoyl)-OH) as the compound, how does the pIC50 read?
Answer: 6.00

Question: `CCCCCCCCCCCCCCCC(=O)N[C@@H](CCCNC(=N)N)C(=O)NCC(=O)N[C@H](C(=O)N[C@@H](CCSC)C(=O)N[C@H](C(=O)N[C@@H](CC(C)C)C(=O)N[C@@H](Cc1ccccc1)C(=O)N[C@@H](CO)C(=O)N[C@H](C(=O)N[C@@H](CCCCN)C(=O)N[C@@H](CO)C(=O)N[C@@H](CC(N)=O)C(=O)N[C@@H](Cc1c[nH]cn1)C(=O)O)[C@@H](C)CC)[C@@H](C)O)C(C)C` (Palmitoyl-RGVMTLFSIKSNH-OH) was tested. Which pIC50 did it give?
Answer: 6.02

Question: How did the pIC50 turn out when `CCCCCCCCCCCCCCCC(=O)N[C@@H](CC(C)C)C(=O)N[C@H](C(=O)N[C@@H](Cc1ccc(O)cc1)C(=O)N[C@@H](C)C(=O)N[C@@H](Cc1ccc(C(=O)c2ccccc2)cc1)C(=O)N[C@@H](Cc1cnc[nH]1)C(=O)N[C@H](C(=O)N[C@@H](CO)C(=O)N[C@@H](Cc1ccccc1)C(=O)N[C@@H](CCCCN)C(=O)N[C@@H](C)C(=O)N[C@@H](CC(C)C)C(=O)N[C@H](CCSC(=O)CCCC[C@@H]1SC[C@@H]2NC(=O)N[C@@H]21)C(=O)O)[C@@H](C)O)[C@@H](C)O` was run?
Answer: < 4.82

Question: With `CCCCCCCCCCCCCCCC(=O)N[C@@H](CC(C)C)C(=O)N[C@H](C(=O)N[C@@H](Cc1ccc(O)cc1)C(=O)N[C@@H](C)C(=O)N[C@@H](Cc1ccc(C(=O)c2ccccc2)cc1)C(=O)N[C@@H](Cc1cnc[nH]1)C(=O)N[C@H](C(=O)N[C@@H](CO)C(=O)N[C@@H](Cc1ccccc1)C(=O)N[C@@H](CCCCN)C(=O)N[C@@H](C)C(=O)N[C@@H](CC(C)C)C(=O)O)[C@@H](C)O)[C@@H](C)O` (Palmitoyl-LTYA[Bpa]HTSFKAL-OH) as the compound, how does the pIC50 read?
Answer: 7.00

Question: How did the pIC50 turn out when H-VWFVVLTYAWHTSFKAL-OH was run?
Answer: < 5.30

Question: Ac-LTYAWHTSFKAL-OH was tested. Which pIC50 did it give?
Answer: < 5.00

Question: `CCCCCCCCCCCCCCCC(=O)N[C@@H](CC(C)C)C(=O)N[C@H](C(=O)N[C@@H](Cc1ccc(O)cc1)C(=O)N[C@@H](C)C(=O)N[C@@H](Cc1c[nH]c2ccccc12)C(=O)N[C@@H](Cc1cnc[nH]1)C(=O)N[C@H](C(=O)N[C@@H](CO)C(=O)N[C@@H](Cc1ccccc1)C(=O)N[C@@H](CCCCN)C(=O)O)[C@@H](C)O)[C@@H](C)O` (Palmitoyl-LTYAWHTSFK-OH) was tested. Which pIC50 did it give?
Answer: 7.22

Question: `CCCCCCCCCCCCCCCC(=O)N[C@@H](CC(C)C)C(=O)N[C@H](C(=O)N[C@@H](Cc1ccc(O)cc1)C(=O)N[C@@H](C)C(=O)N[C@@H](Cc1c[nH]c2ccccc12)C(=O)N[C@@H](Cc1cnc[nH]1)C(=O)N[C@H](C(=O)N[C@@H](CO)C(=O)N[C@@H](Cc1ccccc1)C(=O)N[C@@H](CCCCN)C(=O)N[C@@H](C)C(=O)N[C@@H](CC(C)C)C(=O)NCC(=O)N[C@H](C(=O)N[C@H](C(=O)N[C@@H](Cc1ccc(O)cc1)C(=O)N[C@@H](CCC(N)=O)C(=O)N1CCC[C@H]1C(=O)N[C@@H](CC(C)C)C(=O)N[C@@H](CO)C(=O)NCC(=O)O)[C@@H](C)O)[C@@H](C)O)[C@@H](C)O)[C@@H](C)O` (Palmitoyl-LTYAWHTSFKALGTTYQPLSG-OH) was tested. Which pIC50 did it give?
Answer: 5.85

Question: `CCCCCCCCCCCCCCCC(=O)N[C@@H](CCCNC(=N)N)C(=O)NCC(=O)N[C@H](C(=O)N[C@@H](CCSC)C(=O)N[C@H](C(=O)N[C@@H](CC(C)C)C(=O)N[C@@H](Cc1ccccc1)C(=O)N[C@@H](CO)C(=O)N[C@H](C(=O)N[C@@H](CCCCN)C(=O)N[C@@H](CO)C(=O)N[C@@H](CC(N)=O)C(=O)N[C@@H](Cc1c[nH]cn1)C(=O)N1CCC[C@H]1C(=O)NCC(=O)N[C@@H](CC(C)C)C(=O)N[C@@H](CC(C)C)C(=O)N[C@@H](CO)C(=O)O)[C@@H](C)CC)[C@@H](C)O)C(C)C` (Palmitoyl-RGVMTLFSIKSNHPGLLS-OH) was tested. Which pIC50 did it give?
Answer: 6.30

Question: How did the pIC50 turn out when `CCCC[C@H](NC(=O)[C@H](CCCNC(=N)N)NC(=O)[C@H](CCCNC(=N)N)NC(=O)[C@H](CC(N)=O)NC(=O)[C@@H]1CCCN1C(=O)[C@H](Cc1ccccc1)NC(=O)[C@H](Cc1c[nH]c2ccccc12)NC(=O)[C@@H](NC(=O)[C@H](CCCCN)NC(=O)[C@@H](NC(=O)[C@H](CCC(N)=O)NC(=O)[C@H](CCCNC(=N)N)NC(=O)[C@H](CC(C)C)NC(=O)[C@H](C)NC(=O)[C@H](CCCCN)NC(=O)[C@H](Cc1ccccc1)NC(=O)[C@H](CO)NC(=O)[C@@H](NC(=O)[C@H](Cc1cnc[nH]1)NC(=O)[C@H](Cc1c[nH]c2ccccc12)NC(=O)[C@H](C)NC(=O)[C@H](Cc1ccc(O)cc1)NC(=O)[C@@H](NC(=O)[C@H](CC(C)C)NC(C)=O)[C@@H](C)O)[C@@H](C)O)[C@@H](C)CC)[C@@H](C)CC)C(=O)N[C@@H](CCCCN)C(=O)N[C@@H](Cc1c[nH]c2ccccc12)C(=O)N[C@@H](CCCCN)C(=O)N[C@@H](CCCCN)C(=O)O` (Ac-LTYAWHTSFKALRQIKIWFPNRR[Nle]KWKK-OH) was run?
Answer: < 4.82

Question: `CCCCCCCCCCCCCCCC(=O)NCCCC[C@H](NC(=O)[C@H](CCCNC(=N)N)NC(=O)[C@H](CC(C)C)NC(=O)[C@H](CCSC)NC(=O)[C@@H](NC(=O)[C@H](CCC(=O)O)NC(=O)[C@H](CC(N)=O)NC(=O)[C@@H](NC(=O)[C@H](CCCCN)NC(=O)[C@H](CO)NC(=O)[C@H](C)NC(=O)[C@H](C)NC(=O)[C@H](CCCCN)NC(=O)[C@H](CCC(=O)O)NC(=O)[C@H](CO)NC(=O)[C@H](CC(C)C)NC(=O)[C@H](CC(C)C)NC(=O)CNC(=O)[C@@H]1CCCN1C(=O)[C@H](Cc1c[nH]cn1)NC(=O)[C@H](CC(N)=O)NC(=O)[C@H](CO)NC(=O)[C@H](CCCCN)NC(=O)[C@@H](NC(=O)[C@H](CO)NC(=O)[C@H](Cc1ccccc1)NC(=O)[C@H](CC(C)C)NC(=O)[C@@H](NC(=O)[C@H](CCSC)NC(=O)[C@@H](NC(=O)CNC(=O)[C@H](CCCNC(=N)N)NC(C)=O)C(C)C)[C@@H](C)O)[C@@H](C)CC)[C@@H](C)CC)[C@@H](C)O)C(=O)O` (Ac-RGVMTLFSIKSNHPGLLSEKAASKINETMLRK(Palmitoyl)-OH) was tested. Which pIC50 did it give?
Answer: 6.05

Question: How did the pIC50 turn out when `CCCCCCCCCCCCCCCC(=O)N[C@@H](CC(C)C)C(=O)N[C@H](C(=O)N[C@@H](Cc1ccc(O)cc1)C(=O)N[C@@H](C)C(=O)N[C@@H](Cc1c[nH]c2ccccc12)C(=O)N[C@@H](Cc1cnc[nH]1)C(=O)N[C@H](C(=O)N[C@@H](CO)C(=O)N[C@@H](Cc1ccccc1)C(=O)N[C@@H](CCCCN)C(=O)N[C@@H](C)C(=O)N[C@@H](CC(C)C)C(=O)NCC(=O)N[C@H](C(=O)N[C@H](C(=O)N[C@@H](Cc1ccc(O)cc1)C(=O)N[C@@H](CCC(N)=O)C(=O)N1CCC[C@H]1C(=O)O)[C@@H](C)O)[C@@H](C)O)[C@@H](C)O)[C@@H](C)O` (Palmitoyl-LTYAWHTSFKALGTTYQP-OH) was run?
Answer: 6.52

Question: `CCCCCCCCCCCCCC(=O)N[C@@H](CC(C)C)C(=O)N[C@H](C(=O)N[C@@H](Cc1ccc(O)cc1)C(=O)N[C@@H](C)C(=O)N[C@@H](Cc1c[nH]c2ccccc12)C(=O)N[C@@H](Cc1cnc[nH]1)C(=O)N[C@H](C(=O)N[C@@H](CO)C(=O)N[C@@H](Cc1ccccc1)C(=O)N[C@@H](CCCCN)C(=O)N[C@@H](C)C(=O)N[C@@H](CC(C)C)C(=O)O)[C@@H](C)O)[C@@H](C)O` (Myristoyl-LTYAWHTSFKAL-OH) was tested. Which pIC50 did it give?
Answer: 6.70
